We go through 15 compounds from ChEMBL document CHEMBL1933011, “Probing the antiamoebic and cytotoxicity potency of novel tetrazole and triazine derivatives” (Eur J Med Chem, 2012).

Structures are written as SMILES.

In one data set the test system is Entamoeba histolytica. The data set is described as follows: Antiamoebic activity against Entamoeba histolytica HM-1:IMSS after 72 hrs by microdilution method. The class given is functional, organism-based. A digest of the protocol:
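E. histolytica HM1:IMSS trophozoites in Diamond TYIS-33 medium; 1 mg mL-1 DMSO stocks, two-fold serial dilutions; 1.7 × 10^4 amoebae/well; sealed, gassed with nitrogen 10 min, 35.5 °C for 72 h. Wells methanol-fixed, eosin-stained, dye released in 0.1N NaOH, OD 490 nm. % inhibition vs control plotted against log dose; IC50 by linear regression. Triplicate, repeated thrice.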

In data set [1] the test system is HepG2. Put plainly: Cytotoxicity against human HepG2 cells after 48 hrs by MTT assay. The class given is cell-based. The conditions noted are these: for IC50: Homo sapiens, HepG2, 48 h; for Activity: human, hepg2, 48 h. A digest of the protocol:
(§1)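 HepG2 in DMEM/10% FBS, 1.2 × 10^4 cells/well, grown 48 h before dosing. Compounds from 10% DMSO stocks diluted in medium, 3.13–100 µM, 48 h at 37 °C, 5% CO2. MTT (5 mg mL-1) for 4 h, DMSO solubilisation, absorbance at 570 nm (reference 655 nm). Viability is treated absorbance relative to untreated control. Triplicate, repeated thrice.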

Data set [2] in a line: Cytotoxicity against human HepG2 cells assessed as viable cells at 25 uM after 48 hrs by MTT assay. The format is cell-based. The conditions noted are these: read-out: Activity. Put shortly: as §1
Data set [3] deals with HepG2. The data set is described as follows: Cytotoxicity against human HepG2 cells up to 50 uM after 48 hrs by MTT assay. The class given is cell-based. The note with it: hepg2, 48 h. Put shortly:
as §1

Data set [4] is described as follows: Safety index, ratio of IC50 for human HepG2 cells to IC50 for Entamoeba histolytica HM-1:IMSS. The class given is toxicity, cell-based. The note with it: read-out: Ratio IC50. Put shortly: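 Safety index calculated as HepG2 MTT IC50 (48 h) divided by E. histolytica HM1:IMSS IC50 (72 h microdilution).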
In data set [5] the test system is HepG2. Put plainly: Cytotoxicity against human HepG2 cells up to 100 uM after 48 hrs by MTT assay. The class given is cell-based. The conditions noted are these: hepg2, 48 h. Put shortly:
as §1

The nature of data set [6]: Cytotoxicity against human HepG2 cells assessed as viable cells at 3.13 uM after 48 hrs by MTT assay. The format is cell-based. The conditions noted are these: read-out: Activity. A digest of the protocol:
as §1

Consider `O=S(=O)(c1ccccc1)n1nnnc1-c1ccc2c(c1)OCO2`, for which the IC50 in the data set on Entamoeba histolytica was 7.56 µM; with HepG2 [1] it was more than 100 µM. Further, the Activity result with HepG2 [1] is listed as “Dose-dependent effect”; in the data set on HepG2 [3], “Toxic”; in the data set on HepG2 [5], “Toxic”. For the same compound, in data set [2], the viability at 48 h, 25 µM was not below 70%. In addition, the selectivity ratio in data set [4] is more than 13.2. Further, in data set [6], the viability at 48 h, 3.13 µM was determined as 92.5%.
Take `Cc1ccc(S(=O)(=O)n2nnnc2-c2ccc3c(c2)OCO3)cc1`: the results for the IC50 with Entamoeba histolytica and in the data set on HepG2 [1] were 6.1 µM and more than 100 µM, respectively. Besides, the Activity entry in the data set with HepG2 [1] is “Dose-dependent effect”; in the data set with HepG2 [3], “Toxic”; in the data set with HepG2 [5], “Toxic”. For the same compound, in data set [2], the viability at 48 h, 25 µM was not below 70%. Further, the selectivity ratio in data set [4] was more than 16.4. Also, in data set [6], the viability at 48 h, 3.13 µM amounted to 92.5%.
For the compound `O=S(=O)(c1ccc(Cl)cc1)n1nnnc1-c1ccc2c(c1)OCO2`, the IC50 in the data set on Entamoeba histolytica is 4.85 µM; in the data set with HepG2 [1], more than 100 µM. Further, the Activity entry in the data set with HepG2 [1] was “Dose-dependent effect”; in the data set with HepG2 [3] it was “Toxic”; in the data set with HepG2 [5], “Toxic”. Further, in data set [2], the viability at 48 h, 25 µM was not below 70%. For the same compound, in data set [4], the selectivity ratio is more than 20.6. Further, in data set [6], the viability at 48 h, 3.13 µM was 92.5%.
`O=[N+]([O-])c1ccc(S(=O)(=O)n2nnnc2-c2ccc3c(c2)OCO3)cc1`: the IC50 with Entamoeba histolytica came out at 3.75 µM; in the data set on HepG2 [1] it was 84.7 µM. Further, the values for the Activity result in the data set on HepG2 [1], with HepG2 [3] and in the data set with HepG2 [5] were “Dose-dependent effect”, “Toxic” and “Toxic”, respectively. In addition, the viability at 48 h, 25 µM in data set [2] is not below 70%. In addition, the selectivity ratio in data set [4] turned out to be 22.6. Also, the viability at 48 h, 3.13 µM in data set [6] is 92.5%.
`O=S(=O)(c1ccc(Cl)cc1Cl)n1nnnc1-c1ccc2c(c1)OCO2`: the IC50 in the data set on Entamoeba histolytica turned out to be 6.9 µM; in the data set on HepG2 [1], 85 µM. Besides, the Activity entry with HepG2 [1] is “Dose-dependent effect”; in the data set with HepG2 [3] it was “Toxic”; in the data set with HepG2 [5], “Toxic”. Moreover, the viability at 48 h, 25 µM in data set [2] was not below 70%. Besides, in data set [4], the selectivity ratio amounted to 12.3. Moreover, the viability at 48 h, 3.13 µM in data set [6] came to 92.5%.
`CC(C)c1ccc(S(=O)(=O)n2nnnc2-c2ccc3c(c2)OCO3)cc1`: the half-maximal inhibitory concentration (IC50) in the data set on Entamoeba histolytica was 6.28 µM; with HepG2 [1] it was more than 100 µM. The Activity entry is listed as “Dose-dependent effect” in the data set with HepG2 [1], “Toxic” with HepG2 [3] and “Toxic” with HepG2 [5]. In data set [2], the viability at 48 h, 25 µM is not below 70%. For the same compound, the selectivity ratio in data set [4] was more than 15.9. For the same compound, the viability at 48 h, 3.13 µM in data set [6] came out at 92.5%.
Consider `O=S(=O)(Nc1nc(NS(=O)(=O)c2ccccc2)nc(-c2ccc3c(c2)OCO3)n1)c1ccccc1`, for which the IC50 with Entamoeba histolytica was 2.6 µM; in the data set with HepG2 [1], more than 100 µM. The Activity result in the data set with HepG2 [1] is listed as “Dose-dependent effect”; in the data set on HepG2 [3], “Toxic”; in the data set with HepG2 [5], “Toxic”. Moreover, the viability at 48 h, 25 µM in data set [2] is not below 70%. Besides, in data set [4], the selectivity ratio was more than 38.5. The viability at 48 h, 3.13 µM in data set [6] came out at 92.5%.
On to `Cc1ccc(S(=O)(=O)Nc2nc(NS(=O)(=O)c3ccc(C)cc3)nc(-c3ccc4c(c3)OCO4)n2)cc1`, for which the IC50 in the data set with Entamoeba histolytica was 2.15 µM; in the data set on HepG2 [1], more than 100 µM. Besides, the Activity entry with HepG2 [1] is “Dose-dependent effect”; with HepG2 [3], “Toxic”; with HepG2 [5] it was “Toxic”. Further, in data set [2], the viability at 48 h, 25 µM is not below 70%. For the same compound, the selectivity ratio in data set [4] was more than 46.5. Besides, in data set [6], the viability at 48 h, 3.13 µM turned out to be 92.5%.
Turning to `O=S(=O)(Nc1nc(NS(=O)(=O)c2ccc(Cl)cc2)nc(-c2ccc3c(c2)OCO3)n1)c1ccc(Cl)cc1`, the IC50 with Entamoeba histolytica was 1.05 µM; with HepG2 [1], more than 100 µM. The Activity entry in the data set with HepG2 [1] is “Dose-dependent effect”; with HepG2 [3], “Toxic”; in the data set with HepG2 [5] it was “Toxic”. In addition, the viability at 48 h, 25 µM in data set [2] is not below 70%. In addition, the selectivity ratio in data set [4] is more than 95.2. Moreover, the viability at 48 h, 3.13 µM in data set [6] was determined as 92.5%.
As for `O=[N+]([O-])c1ccc(S(=O)(=O)Nc2nc(NS(=O)(=O)c3ccc([N+](=O)[O-])cc3)nc(-c3ccc4c(c3)OCO4)n2)cc1`, the IC50 was 1.02 µM in the data set with Entamoeba histolytica and more than 100 µM with HepG2 [1]. The Activity entry is “Dose-dependent effect” in the data set on HepG2 [1], “Toxic” with HepG2 [3] and “Toxic” with HepG2 [5]. Further, the viability at 48 h, 25 µM in data set [2] is not below 70%. Besides, in data set [4], the selectivity ratio was more than 98. Further, the viability at 48 h, 3.13 µM in data set [6] is 92.5%.
`O=S(=O)(Nc1nc(NS(=O)(=O)c2ccc(Cl)cc2Cl)nc(-c2ccc3c(c2)OCO3)n1)c1ccc(Cl)cc1Cl`: the IC50 with Entamoeba histolytica was 2.56 µM; with HepG2 [1], more than 100 µM. The Activity result in the data set on HepG2 [1] was “Dose-dependent effect”; in the data set on HepG2 [3], “Toxic”; in the data set on HepG2 [5], “Toxic”. Moreover, in data set [2], the viability at 48 h, 25 µM is not below 70%. Moreover, the selectivity ratio in data set [4] is more than 39.1. In addition, the viability at 48 h, 3.13 µM in data set [6] was 92.5%.
`CC(C)c1ccc(S(=O)(=O)Nc2nc(NS(=O)(=O)c3ccc(C(C)C)cc3)nc(-c3ccc4c(c3)OCO4)n2)cc1`: the half-inhibitory concentration (IC50) in the data set on Entamoeba histolytica was 2.85 µM; with HepG2 [1] it was more than 100 µM. Further, the Activity result was “Dose-dependent effect” in the data set on HepG2 [1], “Toxic” in the data set on HepG2 [3] and “Toxic” in the data set with HepG2 [5]. In data set [2], the viability at 48 h, 25 µM was not below 70%. Moreover, in data set [4], the selectivity ratio was more than 35.1. The viability at 48 h, 3.13 µM in data set [6] was 92.5%.
As to `c1cc2c(cc1-c1nnn[nH]1)OCO2`, the IC50 in the data set with Entamoeba histolytica is 14.2 µM. For the same compound, the Activity entry in the data set on HepG2 [1] was “Dose-dependent effect”; in the data set on HepG2 [3], “Toxic”; with HepG2 [5], “Toxic”. In addition, the viability at 48 h, 25 µM in data set [2] is not below 70%. The viability at 48 h, 3.13 µM in data set [6] came to 92.5%.
With `Nc1nc(N)nc(-c2ccc3c(c2)OCO3)n1`, in the data set with Entamoeba histolytica, the half-maximal inhibitory concentration (IC50) came out at 3.54 µM. Besides, the Activity result in the data set with HepG2 [1] was “Dose-dependent effect”; in the data set with HepG2 [3], “Toxic”; in the data set on HepG2 [5], “Toxic”. Moreover, in data set [2], the viability at 48 h, 25 µM is not below 70%. For the same compound, in data set [6], the viability at 48 h, 3.13 µM was 92.5%.
On to `Cc1ncc([N+](=O)[O-])n1CCO` [METRONIDAZOLE], for which the IC50 in the data set with HepG2 [1] was more than 100 µM. The selectivity ratio in data set [4] is more than 55.5. In data set [6], the viability at 48 h, 3.13 µM amounted to 92.5%.
